Assay results taken from ChEMBL document CHEMBL1126896, “Preparation and anti-HIV activity of O-acylated heparin and dermatan sulfate derivatives with low anticoagulant effect” (J Med Chem, 1993).

Columns and labels:
HuT78 = assay: Giant-cell formation between persistently HIV-1 infected HUT-78 cells and uninfected MOLT-4 cells; format: functional, cell-based
Method in brief: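 MOLT-4 cells were co-cultured with an equal number of HUT-78 cells persistently infected with HIV-1 IIIB or HIV-2 ROD, with varying compound concentrations. Syncytia were counted by flow cytofluorography after 24 h. EC50 is the concentration giving 50% protection against giant-cell formation.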

[1] = In vitro anticoagulant activity determined by clotting test of activated partial thromboplastin time (APTT) on a pool of human plasma; format: functional
Method in brief: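 Activated partial thromboplastin time clotting test on pooled human plasma, run on an automatic coagulometer. Activities were calculated according to the European Pharmacopoeia.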

MT4 [2] = assay: Effective concentration to achieve 50% protection of MT-4 cells against the cytopathic effect of HIV-1; format: functional, cell-based
MT4 [3] = assay: Effective concentration to achieve 50% protection of MT-4 cells against the cytopathic effect of HIV-2; format: functional, cell-based
MT4 [4] = assay: Selectivity index for CC50 (cytotoxic concentration based on reduction of viability of mock-infected MT-4 cells) to that of EC50 against HIV-2; format: functional
Method in brief: (§1)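 MT-4 cells at 3 × 10^5 cells/mL were infected with HIV-1 IIIB or HIV-2 ROD at 100 CCID50/mL, or mock-infected, alongside serial compound dilutions. Viability was read by MTT after 5 days at 37 °C. CC50 comes from mock-infected cells and EC50 from protection against cytopathicity. Index = CC50/EC50.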

MT4 [5] = assay: Selectivity index for CC50 (cytotoxic concentration based on the reduction of the viability of mock-infected MT-4 cells) to that of EC50 against HIV-1; format: functional; method in brief: as §1
[6] = Homo sapiens, MT4, read-out: EC50

Structure (SMILES)	EC50 (HuT78; Homo sapiens, HuT78, read-out: EC50) [µg/mL]	APTT [1] [IU mg-1]	EC50 (MT4 [2]; [6]) [µg/mL]	EC50 (MT4 [3]; [6]) [µg/mL]	Selectivity index (MT4 [4])	Selectivity index (MT4 [5])	EC50 (HuT78; hut78) [µg/mL]	EC50 (MT4 [2]; mt4) [µg/mL]	EC50 (MT4 [3]; mt4) [µg/mL]
COC1C(NC(C)=O)C(OC2C(C(=O)[O-])OC(OC3C(NC(C)=O)C(OC4C(C(=O)[O-])OC(C)C(OC(C)=O)C4O)OC(COC(C)=O)C3OS(=O)(=O)[O-])C(OC(C)=O)C2OC(C)=O)OC(COC(C)=O)C1OS(=O)(=O)[O-].[Na+].[Na+].[Na+].[Na+] (stereo unspecified)	> 50	1.7	> 500	88	5.7				
CC(=O)N[C@H]1[C@@H](O[C@H]2[C@H](O)[C@@H](OC(C)=O)[C@H](O[C@H]3[C@@H](OS(=O)(=O)[O-])[C@@H](NS(=O)(=O)[O-])[C@@H](O[C@H]4[C@H](O)[C@@H](OS(=O)(=O)[O-])[C@H](O[C@H]5[C@H](O)[C@@H](CO)O[C@@H]5COS(=O)(=O)[O-])O[C@H]4C(=O)[O-])O[C@@H]3COS(=O)(=O)[O-])O[C@@H]2C(=O)[O-])O[C@H](COS(=O)(=O)[O-])[C@@H](O[C@@H]2O[C@@H](C(=O)[O-])[C@@H](O)[C@H](O)[C@H]2OC(C)=O)[C@@H]1O.[Na+].[Na+].[Na+].[Na+].[Na+].[Na+].[Na+].[Na+].[Na+]		11	77			>8			
CCCC(=O)OC/C(=C\C(=O)[O-])O[C@H]1O[C@H](COS(=O)(=O)[O-])[C@@H](O[C@@H]2O[C@@H](C(=O)[O-])[C@@H](O[C@H]3O[C@H](COS(=O)(=O)[O-])[C@@H](O[C@@H]4O[C@@H](C(=O)[O-])[C@@H](O[C@H]5O[C@H](CS(=O)(=O)[O-])[C@@H](O)[C@H](OC(=O)CCC)[C@H]5NS(=O)(=O)[O-])[C@H](OC(=O)CCC)[C@H]4OS(=O)(=O)[O-])[C@H](OC(=O)CCC)[C@H]3NS(=O)(=O)[O-])[C@H](OC(=O)CCC)[C@H]2OS(=O)(=O)[O-])[C@H](OC(=O)CCC)[C@H]1NS(=O)(=O)[O-].[Na+].[Na+].[Na+].[Na+].[Na+].[Na+].[Na+].[Na+].[Na+].[Na+].[Na+] (stereo in doubt; 2d)		12				>1430	2.6	0.35	
CCCC(=O)OC/C(=C\C(=O)[O-])O[C@H]1O[C@H](COS(=O)(=O)[O-])[C@@H](O[C@@H]2O[C@@H](C(=O)[O-])[C@@H](O[C@H]3O[C@H](COS(=O)(=O)[O-])[C@@H](O[C@@H]4O[C@@H](C(=O)[O-])[C@@H](O[C@H]5O[C@H](CS(=O)(=O)[O-])[C@@H](O)[C@H](OC(=O)CCC)[C@H]5NS(=O)(=O)[O-])[C@H](OC(=O)CCC)[C@H]4OS(=O)(=O)[O-])[C@H](OC(=O)CCC)[C@H]3NS(=O)(=O)[O-])[C@H](OC(=O)CCC)[C@H]2OS(=O)(=O)[O-])[C@H](OC(=O)CCC)[C@H]1NS(=O)(=O)[O-].[Na+].[Na+].[Na+].[Na+].[Na+].[Na+].[Na+].[Na+].[Na+].[Na+].[Na+] (stereo in doubt; 4a)		0.3			> 7140	>4	> 100	115	
CCCC(=O)OC/C(=C\C(=O)[O-])O[C@H]1O[C@H](COS(=O)(=O)[O-])[C@@H](O[C@@H]2O[C@@H](C(=O)[O-])[C@@H](O[C@H]3O[C@H](COS(=O)(=O)[O-])[C@@H](O[C@@H]4O[C@@H](C(=O)[O-])[C@@H](O[C@H]5O[C@H](CS(=O)(=O)[O-])[C@@H](O)[C@H](OC(=O)CCC)[C@H]5NS(=O)(=O)[O-])[C@H](OC(=O)CCC)[C@H]4OS(=O)(=O)[O-])[C@H](OC(=O)CCC)[C@H]3NS(=O)(=O)[O-])[C@H](OC(=O)CCC)[C@H]2OS(=O)(=O)[O-])[C@H](OC(=O)CCC)[C@H]1NS(=O)(=O)[O-].[Na+].[Na+].[Na+].[Na+].[Na+].[Na+].[Na+].[Na+].[Na+].[Na+].[Na+] (stereo in doubt; 4j)		19.8			2381		10.7		0.21
